Experimental data as given in ChEMBL document CHEMBL4229364, “Structure-activity relationships of 2, 4-disubstituted pyrimidines as dual ERα/VEGFR-2 ligands with anti-breast cancer activity” (Eur J Med Chem, 2018).
Active and inactive are the calls of the source. The rule behind the calls is not given here.

Assays:
[1] = target: T1, Vascular endothelial growth factor receptor 2 (Homo sapiens, UniProt P35968); test: Inhibition of VEGFR2 (unknown origin) using TK substrate after 1 hr by HTRF assay
T1 sequence (P35968 whole entry): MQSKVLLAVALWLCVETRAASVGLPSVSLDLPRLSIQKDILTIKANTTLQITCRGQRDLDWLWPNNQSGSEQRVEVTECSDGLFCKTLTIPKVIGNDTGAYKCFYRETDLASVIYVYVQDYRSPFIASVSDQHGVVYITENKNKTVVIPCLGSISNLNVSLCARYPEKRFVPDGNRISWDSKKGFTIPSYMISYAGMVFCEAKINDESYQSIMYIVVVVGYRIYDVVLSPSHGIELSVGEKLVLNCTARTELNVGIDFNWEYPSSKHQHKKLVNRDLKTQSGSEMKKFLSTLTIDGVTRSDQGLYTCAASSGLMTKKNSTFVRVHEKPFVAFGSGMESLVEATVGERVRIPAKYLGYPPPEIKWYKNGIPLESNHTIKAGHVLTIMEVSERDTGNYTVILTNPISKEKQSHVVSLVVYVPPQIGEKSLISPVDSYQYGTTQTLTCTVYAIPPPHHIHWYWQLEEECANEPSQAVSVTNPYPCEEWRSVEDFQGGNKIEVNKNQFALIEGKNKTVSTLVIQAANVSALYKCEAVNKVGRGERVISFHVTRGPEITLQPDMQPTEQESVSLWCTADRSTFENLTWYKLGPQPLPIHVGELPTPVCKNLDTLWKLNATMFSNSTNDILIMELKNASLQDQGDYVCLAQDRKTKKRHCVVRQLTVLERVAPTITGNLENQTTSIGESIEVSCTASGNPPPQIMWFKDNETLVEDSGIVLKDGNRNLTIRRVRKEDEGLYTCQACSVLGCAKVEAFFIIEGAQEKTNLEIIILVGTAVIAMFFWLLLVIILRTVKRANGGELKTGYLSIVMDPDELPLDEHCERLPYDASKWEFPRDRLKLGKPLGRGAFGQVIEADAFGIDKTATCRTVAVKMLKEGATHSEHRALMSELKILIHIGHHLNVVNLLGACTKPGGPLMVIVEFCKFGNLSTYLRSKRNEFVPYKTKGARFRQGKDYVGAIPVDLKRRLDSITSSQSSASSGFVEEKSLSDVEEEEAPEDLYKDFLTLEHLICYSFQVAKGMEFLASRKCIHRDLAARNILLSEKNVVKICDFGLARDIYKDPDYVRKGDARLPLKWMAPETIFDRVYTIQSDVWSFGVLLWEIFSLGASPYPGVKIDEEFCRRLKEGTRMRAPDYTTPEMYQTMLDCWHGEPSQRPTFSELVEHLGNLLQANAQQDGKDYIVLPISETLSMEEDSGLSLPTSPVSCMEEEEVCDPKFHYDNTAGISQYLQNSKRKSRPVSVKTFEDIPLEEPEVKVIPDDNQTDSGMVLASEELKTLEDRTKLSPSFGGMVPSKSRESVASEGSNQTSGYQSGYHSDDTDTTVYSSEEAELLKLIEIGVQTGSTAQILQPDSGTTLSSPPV

[2] = target: Mitogen-activated protein kinase; ERK1/ERK2 (Homo sapiens) (UniProt P27361+P28482); test: Inhibition of ERK1/ERK2 phosphorylation in human MCF7 cells at 0.5 uM after 24 hrs by Western blot analysis; type: cell-based
Sequence of Mitogen-activated protein kinase; ERK1/ERK2 (Homo sapiens) (P27361 whole entry, looked up): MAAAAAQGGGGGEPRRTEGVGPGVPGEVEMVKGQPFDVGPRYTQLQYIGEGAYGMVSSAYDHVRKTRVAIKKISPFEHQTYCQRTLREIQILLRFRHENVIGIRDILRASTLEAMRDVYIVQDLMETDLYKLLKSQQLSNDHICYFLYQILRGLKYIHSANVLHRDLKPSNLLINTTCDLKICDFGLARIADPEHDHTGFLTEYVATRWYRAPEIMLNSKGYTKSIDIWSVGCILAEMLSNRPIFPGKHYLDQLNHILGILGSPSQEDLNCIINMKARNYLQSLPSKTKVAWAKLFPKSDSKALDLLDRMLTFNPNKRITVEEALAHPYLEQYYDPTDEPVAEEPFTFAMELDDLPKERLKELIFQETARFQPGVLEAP
Sequence of Mitogen-activated protein kinase; ERK1/ERK2 (Homo sapiens) (P28482 whole entry, looked up): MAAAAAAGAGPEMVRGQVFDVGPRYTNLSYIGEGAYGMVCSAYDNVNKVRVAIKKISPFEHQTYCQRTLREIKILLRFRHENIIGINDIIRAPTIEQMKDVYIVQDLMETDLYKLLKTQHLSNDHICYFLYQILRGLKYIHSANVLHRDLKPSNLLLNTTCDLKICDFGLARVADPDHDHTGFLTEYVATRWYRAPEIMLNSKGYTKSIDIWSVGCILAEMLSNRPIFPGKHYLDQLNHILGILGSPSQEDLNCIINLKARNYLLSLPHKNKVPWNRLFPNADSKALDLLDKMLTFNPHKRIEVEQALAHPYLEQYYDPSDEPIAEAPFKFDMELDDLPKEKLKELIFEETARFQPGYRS

MCF7 [3] = test: Induction of apoptosis in human MCF7 cells assessed as necrtotic cells at 1 uM after 24 hrs by Annexin V-FITC/propidium iodide staining based flow cytometry (reference value: 2.05%); type: functional
Estrogen receptor = target: T2, Estrogen receptor (Homo sapiens, UniProt P03372); test: Displacement of Fluormone ES2 Green from full length human ER-alpha expressed in insect cells after 2 hrs by fluorescence polarization assay
T2 sequence (P03372 whole entry): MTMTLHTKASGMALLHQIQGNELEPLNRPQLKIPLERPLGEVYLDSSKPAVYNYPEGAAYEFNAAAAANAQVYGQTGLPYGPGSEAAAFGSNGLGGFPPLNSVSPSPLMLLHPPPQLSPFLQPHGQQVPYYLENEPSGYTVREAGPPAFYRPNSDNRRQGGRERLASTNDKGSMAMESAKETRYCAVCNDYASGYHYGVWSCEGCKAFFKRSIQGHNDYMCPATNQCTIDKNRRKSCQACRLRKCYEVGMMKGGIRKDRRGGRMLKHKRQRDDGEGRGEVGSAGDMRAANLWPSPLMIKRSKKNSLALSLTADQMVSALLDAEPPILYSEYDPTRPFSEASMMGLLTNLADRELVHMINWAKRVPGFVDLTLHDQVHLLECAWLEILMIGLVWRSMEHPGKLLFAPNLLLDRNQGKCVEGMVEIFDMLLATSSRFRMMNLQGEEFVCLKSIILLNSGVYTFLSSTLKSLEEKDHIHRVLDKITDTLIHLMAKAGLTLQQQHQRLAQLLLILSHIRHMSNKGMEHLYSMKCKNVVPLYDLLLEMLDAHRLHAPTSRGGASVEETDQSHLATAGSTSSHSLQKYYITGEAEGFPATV

MCF7 [4] = test: Antiproliferative activity against human MCF7 cells after 48 hrs by MTT assay; type: functional, cell-based; conditions: MCF7, 48 h
Method in brief: (§1)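 MTT assay. Cells were grown in RPMI1640 with 10% FBS and penicillin/streptomycin at 37°C, 5% CO2, seeded at 1×10^5/mL and rested 24 h. Compound was added at 4×10^-5 to 1×10^-6 mol/L for 48 h; controls received 1% DMSO. MTT (5 mg/mL) was added for 4 h in the dark and the formazan dissolved in DMSO. A490 was read and IC50 derived.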

MCF7 [5] = test: Antimigratory activity against human MCF7 cells at 0.5 to 1 uM after 48 hrs by crystal violet staining based microscopic method; type: functional, cell-based
Method in brief: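 Transwell assay on Matrigel-coated membranes, 5×10^4 cells per well. Cells were treated at plating. After 24 h the invading cells were fixed, with 48 h seeding. Cells were stained with crystal violet (0.1% in 20% methanol) and counted by microscopy. Treatments were 0.5 and 1 µM, with DMSO as vehicle control.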

MCF7 [6] = test: Induction of apoptosis in human MCF7 cells assessed as early apoptotic cells at 0.5 uM after 24 hrs by Annexin V-FITC/propidium iodide staining based flow cytometry (reference value: 4.46%); type: functional
MCF7 [7] = test: Induction of apoptosis in human MCF7 cells assessed as live cells at 1 uM after 24 hrs by Annexin V-FITC/propidium iodide staining based flow cytometry (reference value: 87.5%); type: functional
MCF7 [8] = test: Induction of apoptosis in human MCF7 cells assessed as late apoptotic cells at 1 uM after 24 hrs by Annexin V-FITC/propidium iodide staining based flow cytometry (reference value: 6.01%); type: functional
HUVEC = test: Antiproliferative activity against HUVEC after 48 hrs by MTT assay; type: functional, cell-based; conditions: Homo sapiens; method in brief: as §1
MCF7 [9] = test: Induction of apoptosis in human MCF7 cells assessed as late apoptotic cells at 0.5 uM after 24 hrs by Annexin V-FITC/propidium iodide staining based flow cytometry (reference value: 6.01%); type: functional
MCF7 [10] = test: Induction of apoptosis in human MCF7 cells after 24 hrs by Annexin V-FITC/propidium iodide staining based flow cytometry; type: functional, cell-based
Ishikawa = test: Antiproliferative activity against human Ishikawa cells after 48 hrs by MTT assay; type: functional, cell-based; method in brief: as §1
[11] = target: T1, Vascular endothelial growth factor receptor 2; conditions: at 10 µM
MDA-MB-231 = test: Antiproliferative activity against human MDA-MB-231 cells after 48 hrs by MTT assay; type: functional, cell-based; method in brief: as §1
MCF7 [12] = test: Effect on total RAF1 protein expression in human MCF7 cells at 0.5 uM after 24 hrs by Western blot analysis; type: ADME, cell-based; conditions: mcf7, 24 h
MCF7 [13] = test: Induction of apoptosis in human MCF7 cells assessed as necrtotic cells at 0.5 uM after 24 hrs by Annexin V-FITC/propidium iodide staining based flow cytometry (reference value: 2.05%); type: functional
[14] = target: RAF proto-oncogene serine/threonine-protein kinase (Homo sapiens) (UniProt P04049); test: Inhibition of RAF1 phosphorylation in human MCF7 cells at 0.5 uM after 24 hrs by Western blot analysis; type: cell-based
Sequence of RAF proto-oncogene serine/threonine-protein kinase (Homo sapiens) (P04049 whole entry): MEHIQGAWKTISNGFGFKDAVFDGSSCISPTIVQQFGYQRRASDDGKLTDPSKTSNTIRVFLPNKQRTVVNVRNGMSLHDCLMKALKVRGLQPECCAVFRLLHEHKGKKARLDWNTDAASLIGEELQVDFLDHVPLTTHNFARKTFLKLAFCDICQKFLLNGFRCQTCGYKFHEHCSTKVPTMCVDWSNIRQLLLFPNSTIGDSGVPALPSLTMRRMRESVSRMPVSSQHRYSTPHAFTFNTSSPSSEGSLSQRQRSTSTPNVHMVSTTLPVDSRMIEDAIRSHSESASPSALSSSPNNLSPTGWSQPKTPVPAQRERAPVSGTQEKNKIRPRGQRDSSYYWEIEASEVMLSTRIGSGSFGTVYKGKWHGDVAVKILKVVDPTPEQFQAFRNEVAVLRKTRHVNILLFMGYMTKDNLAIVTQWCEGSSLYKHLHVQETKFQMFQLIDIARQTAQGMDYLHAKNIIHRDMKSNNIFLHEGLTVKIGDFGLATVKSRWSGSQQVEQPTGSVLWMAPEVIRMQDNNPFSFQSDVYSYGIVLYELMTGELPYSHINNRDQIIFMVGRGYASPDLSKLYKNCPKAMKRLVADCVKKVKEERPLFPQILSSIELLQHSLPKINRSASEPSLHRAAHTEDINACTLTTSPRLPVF

MCF7 [15] = test: Potency index, ratio of tamoxifen IC50 to compound IC50 for antiproliferative activity against human MCF7 cells; type: functional
Method in brief: (§2)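 Potency index is the reference drug's MCF-7 MTT IC50 divided by the compound's IC50. Reference drugs were tamoxifen or raloxifene. Cells received 48 h exposure over 4×10^-5 to 1×10^-6 mol/L with a 1% DMSO control, then A490 readout.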

T47D = test: Antiproliferative activity against human T47D cells after 48 hrs by MTT assay; type: functional, cell-based; method in brief: as §1
MCF7 [16] = test: Induction of apoptosis in human MCF7 cells assessed as live cells at 0.5 uM after 24 hrs by Annexin V-FITC/propidium iodide staining based flow cytometry (reference value: 87.5%); type: functional
MCF7 [17] = test: Induction of apoptosis in human MCF7 cells assessed as early apoptotic cells at 1 uM after 24 hrs by Annexin V-FITC/propidium iodide staining based flow cytometry (reference value: 4.46%); type: functional
MCF7 [18] = test: Potency index, ratio of raloxifene IC50 to compound IC50 for antiproliferative activity against human MCF7 cells; type: functional; method in brief: as §2
[19] = target: T3, Estrogen receptor (Homo sapiens) (UniProt P03372); test: Antagonist activity at ERalpha in human MCF7 cells assessed as reduction in E2-induced progesterone receptor mRNA level at 0.4 uM by RT-PCR method; type: cell-based
T3 sequence (whole entry): T2 sequence (P03372 whole entry)
Method in brief: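 Quantitative RT-PCR of progesterone receptor mRNA in MCF-7 cells. RNA was reverse transcribed to cDNA and amplified with SYBR Green: 95°C 2 min, then 40 cycles of 95°C 10 s, 60°C 30 s, 95°C 10 s. Signal was normalized to GAPDH and quantified by ΔΔCT. Values are mean ± SD, n=3, compared against the E2 group.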

[20] = target: T1, Vascular endothelial growth factor receptor 2; conditions: HUVEC, at 1 µM
Chorioallantoic membrane = test: In vivo antiangiogenic activity in chicken egg chorioallantoic membrane after 72 hrs; type: functional, organism-based; conditions: Gallus gallus
Method in brief: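 Chick CAM assay. Fertilized eggs were incubated 7 days at 37°C, then a window of about 1 cm² was opened in the shell. […] Eggs were incubated a further 72 h at 37°C and 60% humidity. CAM was fixed in acetone/ethanol for 10 min and vessels imaged.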

Oc1ccc(-c2nc(Cl)c(-c3ccccc3)c(Oc3ccc(OCCN4CCCC4)cc3)n2)cc1
IC50 [1]: 85 nM
inhibition [2]: Active
Activity (MCF7 [3]): 0.9%
IC50 (Estrogen receptor): 1640 nM
IC50 (MCF7 [4]): 810 nM
Activity (MCF7 [5]): Active
Activity (MCF7 [6]): 8.89%
Activity (MCF7 [7]): 65.7%
Activity (MCF7 [8]): 28%
IC50 (HUVEC): 4570 nM
Activity (MCF7 [9]): 14.5%
Activity (MCF7 [10]): Dose-dependent effect
IC50 (Ishikawa): 5930 nM
inhibition [11]: 91.1%
Activity (MDA-MB-231): Dose-dependent effect
IC50 (MDA-MB-231; MDA-MB-231, 48 h): 3810 nM
Activity (MCF7 [12]): Non-Toxic
Activity (MCF7 [13]): 1.11%
inhibition [14]: Active
Ratio IC50 (MCF7 [15]): 19 - 20
Activity (T47D): Dose-dependent effect
IC50 (T47D): 2730 nM
Activity (MCF7 [16]): 75.5%
Activity (MCF7 [17]): 5.49%
Ratio IC50 (MCF7 [18]): 16
inhibition [19]: Active
inhibition [20]: Active
Activity (Chorioallantoic membrane): Dose-dependent effect
